Laboratory results published in ChEMBL document CHEMBL4513216, “Probing the Open Global Health Chemical Diversity Library for Multistage-Active Starting Points for Next-Generation Antimalarials” (ACS Infect Dis, 2020).

Experiment: Toxicity liver stage against HepG2, at 10uM
Format: cell-based
Set-up: test concentration 10 uM, cell line HepG2-A16-CD81EGFP
Details: human, HepG2-A16-CD81EGFP cells; read-out: INHIBITION
In short: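 Uninfected HepG2-A16-CD81EGFP cells, 3 × 10^3 per well, 1536-well, plated on prespotted compound at 10 μM final, parasite-free screening media added to match infected plates; puromycin 10 μM positive, DMSO 0.5% negative; run in parallel with 48 h PbLuc assay at 37 °C, 5% CO2; viability by CellTiter-Glo luminescence, normalized to controls.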

| SMILES | cytotoxicity at 10 µM [%] |
| --- | --- |
| CC(=O)NCCC(Cc1ccccc1)c1ccco1 (stereo unspecified) | -1.24 |
| Fc1cccc(-c2c[nH]c([C@@H]3COCCN3C3CCOCC3)n2)c1 | -1.31 |
| COc1cc(CN2C[C@@H]3CNC(=O)[C@H](C)[C@@H]3C2)cc(OC)c1 | 0.405 |
| Cc1cccc(Cl)c1NC(=O)Cn1cc(C(=O)O)ccc1=O | -1.35 |
| COc1ncccc1C(=O)N1CCC(c2nnc(C3CC3)o2)CC1 | 3.61 |
| CN(C)S(=O)(=O)N1CCC(Oc2ccc(C#N)cn2)CC1 | 4.16 |
| O=C1CC(c2ccc(C(=O)O)cc2)c2ncn(-c3cccc(F)c3)c2N1 (stereo unspecified) | -4.74 |
| CCC1=N[C@@]2(CC[C@@H]3CN(C(=O)NCC(C)C)C[C@@H]32)C(=O)N1CC(C)C | -3.64 |
| O=C(c1ccc2[nH]ccc2c1)N1CCn2cnc(COCC3CC3)c2C1 | 5.22 |
| CCCn1ncc2c(C(=O)NC(C)Cn3cccn3)cc(C3CC3)nc21 (stereo unspecified) | -8.97 |
| NC(=O)c1sc2ccccc2c1C1CCN(S(=O)(=O)N2CCOCC2)C1 (stereo unspecified) | 11.8 |
| O=C(C1CCCC1)N1CCOC(c2nc(-c3ncccn3)no2)C1 (stereo unspecified) | -2.3 |
| COc1ccc(-c2cc(C3CCN(C(C)=O)CC3)ccn2)cc1 | -5.05 |
| CNC(=O)c1ccc(C2CN(C(=O)c3coc(C)n3)CCO2)nc1 (stereo unspecified) | -7.69 |
| O=C1NCc2ccccc2CC12CCN(Cc1ccncc1Cl)C2 (stereo unspecified) | 8.27 |
| CN(C)C(CNS(=O)(=O)c1cnn(C)c1)c1cccc(F)c1 (stereo unspecified) | 5.66 |
| Cc1ccc(S(=O)(=O)NCc2[nH]ncc2Br)cc1F | 12.6 |
| CC(=O)N1CCN(CCCSCc2ccccc2)CC1 | 1.64 |
| COC(=O)c1ccc(CN2CCC(c3noc(C)n3)CC2)s1 | -1.51 |
| CC(C)n1cnnc1CNC(=O)c1cnn(Cc2ccccc2)c1 | 0.536 |
| CCNC(=O)CCC(=O)NCC1(O)CCC(C(C)(C)C)CC1 (stereo unspecified) | 5.55 |

| SMILES | cytotoxicity at 10 µM [%] |
| --- | --- |
| CNC(=O)COc1ccccc1CNC1CCc2nc(C)nn2C1 (stereo unspecified) | 6.56 |
| CN(C)CCN(Cc1ccccc1)C(=O)CN1CCCNC1=O | 1.42 |
| O=C(c1csc(-c2ccco2)n1)N(CC1CCOC1)C1CC1 (stereo unspecified) | -2.72 |
| CC(NC(=O)c1cccc(CN2CCN(C)CC2)c1)c1nccs1 (stereo unspecified) | -4.28 |
| COC(=O)CCC(=O)NC(C)Cc1ccccc1Br (stereo unspecified) | -6.66 |
| CN1CCN(CCCNC(=O)C2CCCCC2)CC1 | -1.82 |
| Cc1cccc2ncnc(N3CCOC(C)C3)c12 (stereo unspecified) | 0.00648 |
| O=C(NCc1ccc2c(c1)OCCO2)N1CCC(CO)CC1 | -4.62 |
| NC(=O)c1ccc(C(=O)N2CCCCC2C2OCCO2)cc1 (stereo unspecified) | -0.966 |
| C[S+]([O-])c1nncn1CC(=O)c1ccc2c(c1)CCC2 (stereo unspecified) | -1.88 |
| COc1ccc(C(=O)O)c(OCC(=O)NC(C)c2ccc(F)cc2)c1 (stereo unspecified) | 1.65 |
| Cc1cc(NC(=O)c2ccc(F)cc2Cl)n(C)n1 | -77.5 |
| COCCOc1ncccc1C(=O)N1CCCn2ncnc21 | -2.98 |
| O=S(=O)(c1ccc(Cl)cc1)N1CCC(OCc2ccccn2)C1 (stereo unspecified) | 1.48 |
| CC(C)(C)c1ccc(=O)n(CN2CCCC(C(F)(F)F)C2)n1 (stereo unspecified) | -2.19 |
| CC(CNC(=O)NCc1ccc2c(c1)OCO2)CC1(C)OCCO1 (stereo unspecified) | -6.78 |
| Cc1ccc(OCc2nc(CNCCn3cccn3)cs2)cc1 | 0.979 |
| COc1c(NC(=O)N(C)CCOc2ccccc2)c(C)nn1C | 19.2 |
| CCOC(=O)N1CCN(C(=O)Cc2c(C)nc(C)[nH]c2=O)CC1 | -6.31 |
| CN(C)C(=O)N1CCN(CCn2nc3ccccn3c2=O)CC1 | 0.562 |
| CC(=O)N1CC[C@@H]2O[C@H](C(=O)Nc3nc(C)cs3)C[C@@H]21 | 4.62 |

| SMILES | cytotoxicity at 10 µM [%] |
| --- | --- |
| CCOC(=O)c1coc(N2CCC(C(O)CC(C)C)CC2)n1 (stereo unspecified) | 5.78 |
| CN(Cc1nc(Cc2cccc(F)c2)no1)C1CCOCC1 | 2.79 |
| Cc1n[nH]c(C)c1Sc1ccccc1NC(=O)N1CCCC(C(N)=O)C1 (stereo unspecified) | -7.59 |
| COc1ccc(OCc2nc(C(=O)NCCN3CCOCC3)co2)cc1 | 1.87 |
| CSCc1noc(CNS(=O)(=O)c2cccc(C(=O)NC3CC3)c2)n1 | -2.51 |
| CN1C(=O)CC(C(=O)O)C12CCN(c1ccc3ccccc3n1)CC2 (stereo unspecified) | 1.21 |
| CC(C)CCC1=NC2(CCN(C(=O)N3CCN(C)CC3)CC2)C(=O)N1 | -6.08 |
| Cc1csc(CCNC(=O)C2CCN(CC(N)=O)CC2)n1 | -5.26 |
| CC[C@@H](CO)NC(=O)c1coc(COc2ccc(OC)cc2)n1 | 15 |
| Cc1cc(C(=O)N2CCC(c3nccn3CCCN(C)C)CC2)no1 | -12.4 |
| Cc1cc(C2CCCN(C(=O)Cc3csc(C(C)C)n3)C2)n[nH]1 (stereo unspecified) | -7.27 |
| CC(=O)Nc1nc(CN2CCn3c(nnc3C(C)C)C2)cs1 | -2.17 |
| CC(=O)N(C)CC(=O)NCC1CCN(c2cc(Cl)ccc2C)C1 (stereo unspecified) | -8.77 |
| c1csc(-c2nc(CNCCn3cccn3)cs2)c1 | -7.36 |
| COC(=O)c1ccc(N2CCN(C(=O)c3cnccn3)C(C)C2)cc1 (stereo unspecified) | -12.9 |
| Cc1ccc(-n2ncc(C(=O)NCC3CCS(=O)(=O)C3)c2C)cc1 (stereo unspecified) | -9.01 |
| O=C(NCc1ccccc1F)NCC(O)c1cccc(F)c1 (stereo unspecified) | -2.95 |
| O=C(c1ccc(Cn2cccc2)cc1)N1CCN(CCO)CC1 | -3.69 |
| Cc1nc(CCNC(=O)NCc2cccc(N(C)C)n2)cs1 | 12 |
| FC(F)(F)c1cccc(CNc2nccc(C(F)(F)F)n2)c1 | -19 |
| O=C1COc2cc(C(=O)N3CCCC(n4cccn4)C3)ccc2N1 (stereo unspecified) | -22.6 |

| SMILES | cytotoxicity at 10 µM [%] |
| --- | --- |
| COCCN1CCN(CC(O)c2ccc(OC(F)(F)F)cc2)CC1 (stereo unspecified) | -22.1 |
| Cc1ccc(CNc2cc(N3CCCC3CO)ncn2)s1 (stereo unspecified) | -2.9 |
| CCc1nccn1C1CCCN(C(=O)Cc2cn3ccsc3n2)C1 (stereo unspecified) | -23 |
| O=C(CCc1ccsc1)N1CCCCC1Cn1cccn1 (stereo unspecified) | -5.78 |
| O=C(CNCCn1cccn1)NCC1(c2ccccc2)CCCC1 | -5.92 |
| Cc1cnn(CC2CCCN2C(=O)c2csc(C3CC3)n2)c1 (stereo unspecified) | -17.8 |
| Cc1cc(NC(=O)CCN2CCn3c(nnc3C3CC3)C2)no1 | 7.11 |
| Cc1csc(N2CCN(C(=O)Cc3ccc(C)s3)CC2)n1 | -7.05 |
| Cc1nc(Nc2nnc(C)s2)cc(C2CCCN2)n1 (stereo unspecified) | 3.81 |
| CNC(=O)[C@H]1C[C@@H]2CN(Cc3cccnc3OC)C[C@@H]2N1C(C)=O | 1.2 |
| c1cnc(NC2COC3(CCN(Cc4cccs4)CC3)C2)nc1 (stereo unspecified) | 0.603 |
| COc1ccc(C[C@H]2CN(C3CCOCC3)CC[C@H]2OCC2CC2)cc1 | -6.57 |
| COc1ccc(CN2CC[C@@H](O)[C@@H]2Cc2ccccc2)cc1 | 4.49 |
| CS(=O)(=O)NC[C@H]1OC[C@H]2CN(Cc3ccsc3)CC[C@H]21 | 5.29 |
| O=C([C@H]1C[C@H]2OCC[C@H]2N(C(=O)c2ccncc2)C1)N1CCCC1 | 4.76 |
| O=C(CN1CCN(CC(O)C2CC2)CC1)NCc1ccccc1 (stereo unspecified) | 6.03 |
| Cc1nc(CN2CCC3(CCN(c4ncc(F)cn4)C3)C2=O)cs1 (stereo unspecified) | 3.61 |
| Cc1ccc2c(c1)CN(C(=O)c1ccncc1)C(CN(C)C)CO2 (stereo unspecified) | -13.5 |
